{
  "source": "PubChem BioAssay AID624466",
  "about": "(The Scripps Research Institute Molecular Screening Center, 2012)",
  "note": "Where “and” joins values, the source holds several entries; their conditions need not be identical. Identical values can stand only once. The whole screen tested about 360,000 compounds, of which about 5,400 (1.5%) were called active.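 Rule for the calls: active = inhibition above a per-plate cutoff, the mean inhibition of test compounds on that plate plus 3 SD (cut at about 49% in these data); inactive = the rest.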 Shown is part of a subset that was picked to be rich in actives.",
  "data": [
    {"molecular_target": "Trace amine-associated receptor 1 (Homo sapiens) (UniProt Q96RJ0)", "sequence (Q96RJ0 whole entry, looked up)": "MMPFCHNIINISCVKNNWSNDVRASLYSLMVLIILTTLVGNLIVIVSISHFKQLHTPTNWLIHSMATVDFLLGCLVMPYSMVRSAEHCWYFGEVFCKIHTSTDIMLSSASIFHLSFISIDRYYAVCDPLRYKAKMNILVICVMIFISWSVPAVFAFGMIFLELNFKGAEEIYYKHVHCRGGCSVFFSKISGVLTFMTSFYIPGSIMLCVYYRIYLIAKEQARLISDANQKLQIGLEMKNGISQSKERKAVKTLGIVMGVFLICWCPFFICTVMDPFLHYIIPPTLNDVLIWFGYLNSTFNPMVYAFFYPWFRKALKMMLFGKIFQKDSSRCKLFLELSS", "assay": "human TAAR1 antagonists, primary screen, Fluo-8 calcium fluorescence, CHO RD-HGA16 cells (AID 624466);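 note: 0% = DMSO plus EC80 beta-PEA response and 100% = DMSO alone without agonist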", "details": "CHO RD-HGA16 TAAR1, Fluo-8 calcium fluorescence, antagonist; at 3 µM; hits give high values", "outline": "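Assay system: RD-HGA16 CHO cells with stable hTAAR1 and Gα16 / Reagent: EC80 β-phenethylamine stimulus / Doses: 3 µM, single point / Timing: dye loading 75 min at 37 °C, then 30 min room temperature / Measured by: Fluo-8 intracellular calcium dye fluorescence, real-time kinetic reads / Controls: vehicle wells and EC80 agonist wells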", "values": [
      {"smiles": "C/C(=N/NC(=O)CCc1ccccc1)c1ccco1", "inhibition": "-8.62% (inactive)"},
      {"smiles": "O=C(CCc1ccccc1)NNC(=O)COc1ccc(Cl)cc1", "inhibition": "-2.05% (inactive)"},
      {"smiles": "CC(=O)C[C@@H](O)CC(=O)[C@H]1OC(=O)CCCCCCc2ccccc21", "inhibition": "6.02% (inactive)"},
      {"smiles": "Fc1ccc(/C=N/Nc2nc(-c3cccnc3)nc3ccccc23)cc1", "inhibition": "55.8% (active)"},
      {"smiles": "O=C(COc1ccc(Cl)cc1)Nc1ccccc1CO", "inhibition": "4.17% (inactive)"},
      {"smiles": "COc1ccc(CN(CC(=O)NC2CCCC2)C(=O)CCC(=O)Nc2cc(C)on2)cc1", "inhibition": "-2.7% (inactive)"},
      {"smiles": "Cc1ccc(Cc2c(-c3ccc(Cl)cc3)nc3c4ccccc4ccn23)cc1", "inhibition": "-7.64% (inactive)"},
      {"smiles": "CC(C)(C)OC(=O)NCCCCCNC(=O)c1nc[nH]c1C(=O)NCc1ccccc1", "inhibition": "60% (active)"},
      {"smiles": "CCOC(=O)C1CCN(C(=O)C2(NC(=O)Nc3cccc(F)c3)CCCCC2)CC1", "inhibition": "-26.8% (inactive)"},
      {"smiles": "Cc1ccc(N2CC(C(=O)N3CCC4(CC3)CC(=O)c3ccccc3O4)CC2=O)cc1C", "note": "(stereo not given)", "inhibition": "-12.3% (inactive)"},
      {"smiles": "OC(c1cc(Cl)cc(Cl)c1)c1ncc(-c2ccccc2C(F)(F)F)[nH]1", "note": "(stereo not given)", "inhibition": "11.8% (inactive)"},
      {"smiles": "O=C(COC(=O)COc1ccccc1F)Nc1cccc(S(=O)(=O)N2CCCCC2)c1", "inhibition": "-6.77% (inactive)"},
      {"smiles": "N#Cc1cccc(NC(=O)COC(=O)c2ccccc2C(=O)c2ccc(Cl)c([N+](=O)[O-])c2)c1", "inhibition": "71.8% (active)"},
      {"smiles": "CCOC(=O)c1cc2cc(OC)ccc2n1C1CCN(C)CC1", "inhibition": "-4.73% (inactive)"},
      {"smiles": "Cc1cc(N2CCN(C(=O)OC(C)(C)C)C[C@H]2C)ccc1N1CCN(Cc2ccccc2)[C@H](C)C1", "inhibition": "8.39% (inactive)"},
      {"smiles": "O=C(O)C1C2C=CC(O2)C1C(=O)NCCc1cccc(Cl)c1", "note": "(stereo not given)", "inhibition": "70.5% (active)"},
      {"smiles": "COc1ccc(N2c3ccccc3CN(Cc3ccccc3)[C@@H](C)[C@H]2Cc2ccc(-c3ccccc3)cc2)cc1", "inhibition": "-11.9% (inactive)"},
      {"smiles": "C[C@H](NC(=O)c1nc[nH]c1C(=O)NCC(=O)OC(C)(C)C)c1ccccc1", "inhibition": "-2.15% (inactive)"},
      {"smiles": "O=C(NCCN1CCOCC1)c1ccc(/C=C2\\Sc3ccccc3N(Cc3ccc(F)cc3)C2=O)cc1", "inhibition": "70.2% (active)"},
      {"smiles": "CSCCC(C(=O)NC(C)(C)C)n1c(-c2ccccc2)nc2ccccc21", "note": "(stereo not given)", "inhibition": "-24.9% (inactive)"},
      {"smiles": "O=S1(=O)CC(N2CCN(Cc3ccccc3F)CC2)CN1Cc1cn(Cc2cccc(C(F)(F)F)c2)nn1", "note": "(stereo not given)", "inhibition": "-13% (inactive)"},
      {"smiles": "O=C(NC1CCCCC1)C(c1cc2ccccc2o1)n1c(=O)c(-c2ccco2)nc2ccccc21", "note": "(stereo not given)", "inhibition": "-22.4% (inactive)"},
      {"smiles": "COC(=O)[C@]12C[C@H](CC(=O)NCCC(C)C)C(=O)N(CCc3ccc(OC)c(OC)c3)C1=C[C@H](C(C)(C)C)O[C@@H]2C", "inhibition": "-15.9% (inactive)"},
      {"smiles": "CCN1CCN(CCNC(=O)c2ccc(/C=C3/Sc4ccccc4N(Cc4cccc(C)c4)C3=O)cc2)CC1", "inhibition": "61.5% (active)"},
      {"smiles": "Cc1ccccc1NC(=S)NC(=O)Cc1ccc(Cl)cc1", "inhibition": "91.6% (active)"},
      {"smiles": "COc1ccc(OC)c(CNC(=O)Cn2nc(C)c3c(C)n(-c4ccc(C)cc4)nc3c2=O)c1", "inhibition": "-15.7% (inactive)"},
      {"smiles": "COC(=O)[C@]12C[C@H](CC(=O)NCc3cccc(C(F)(F)F)c3)C(=O)N(Cc3ccc4c(c3)OCO4)C1=C[C@H](COCc1ccccc1)O[C@@H]2C", "inhibition": "-19.1% (inactive)"},
      {"smiles": "COc1ccc(C(=O)NC(=S)NNC(=O)CCc2ccccc2)cc1", "inhibition": "66.2% (active)"},
      {"smiles": "CSCCC(NC(=O)COc1ccccc1)C(=O)OCCOc1ccc(Br)cc1", "note": "(stereo not given)", "inhibition": "55.7% (active)"},
      {"smiles": "CCN1C(=O)N[C@@H]2C[C@H](C(=O)N3CCCC3)[C@H](C)[C@H](c3ccccc3)C[C@@H]21", "inhibition": "6% (inactive)"},
      {"smiles": "CC1(C)OC(=O)C2=C(C[C@@H](C3CC3)O[C@H]2CCc2cccc(Cl)c2)O1", "inhibition": "-4.58% (inactive)"},
      {"smiles": "COc1ccccc1CNC(=O)C1CCCN(S(=O)(=O)c2cccc3cccnc23)C1", "note": "(stereo not given)", "inhibition": "-10.9% (inactive)"},
      {"smiles": "CC(=O)c1c(C)[nH]c(C(=O)COC(=O)c2cccc(S(=O)(=O)N(C)c3ccccc3)c2)c1C", "inhibition": "81.8% (active)"},
      {"smiles": "Cc1ccc(S(=O)(=O)N2CC3C(=O)C[C@@H](c4ccccc4Cl)N(S(=O)(=O)c4ccc(C)cc4)C3CC2c2ccccc2)cc1", "note": "(stereo not given in full)", "inhibition": "2.68% (inactive)"},
      {"smiles": "COc1ccccc1Cc1c(-c2ccc(F)cc2)nc2ccc(C)cn12", "inhibition": "-18.1% (inactive)"},
      {"smiles": "CSc1ncc(C(=O)Nc2ccc(C)cc2C)c(C)n1", "inhibition": "-0.22% (inactive)"},
      {"smiles": "COC(=O)c1cc2c(c3c4ccccc4n(S(=O)(=O)c4cccc(C)c4)c13)C(=O)N(Cc1ccccc1)C2", "inhibition": "-30.3% (inactive)"},
      {"smiles": "CCCCNc1cccc2c1S(=O)(=O)N[C@@H](C)CO2", "inhibition": "4.47% (inactive)"},
      {"smiles": "O=C(Nc1ccccn1)C1CCN(S(=O)(=O)c2ccccc2)CC1", "inhibition": "0.4% (inactive)"},
      {"smiles": "CCOc1ccc(N2CC(C(=O)NCc3ccccn3)CC2=O)cc1", "note": "(stereo not given)", "inhibition": "-11.4% (inactive)"},
      {"smiles": "O=C(C[C@H]1CC[C@H]2[C@@H](COC[C@H](O)CN2C(=O)c2ccccn2)O1)N1CCN(c2ccccc2)CC1", "inhibition": "-9.63% (inactive)"},
      {"smiles": "O=C(NCc1ccc2c(c1)OCO2)c1sccc1Br", "inhibition": "-7.07% (inactive)"},
      {"smiles": "O=C1C(=O)N(CCCN2CCOCC2)C(c2ccc([N+](=O)[O-])cc2)/C1=C(\\O)c1ccc2c(c1)OCCO2", "note": "(stereo not given)", "inhibition": "6.85% (inactive)"},
      {"smiles": "Clc1cccc2c1C1CC2CCN1Cc1ccccc1", "note": "(stereo not given)", "inhibition": "-3.53% (inactive)"},
      {"smiles": "C/C(=N/O)c1ccc(N2C(=O)C3C4C=CC(C3C2=O)C2C3C(=O)N(c5ccc(/C(C)=N/O)cc5)C(=O)C3C42)cc1", "note": "(stereo not given)", "inhibition": "-2.86% (inactive)"},
      {"smiles": "Cc1ccc2c(c1)N(CC(=O)NCCCN1CCCCC1)C(=O)c1cccnc1O2", "inhibition": "-18.1% (inactive)"},
      {"smiles": "CN1C(=O)C(Br)(Br)CC1c1cccnc1", "note": "(stereo not given)", "inhibition": "-9.8% (inactive)"},
      {"smiles": "O=C(CNC(c1ccccc1)c1ccccc1)Nc1ccc(F)cc1", "inhibition": "-11.9% (inactive)"},
      {"smiles": "CCN(CC)c1ccc(NC(=O)c2ccc(Cl)nc2)cc1", "inhibition": "6.5% (inactive)"},
      {"smiles": "CCO/C([O-])=N/c1c[n+](N2CCOCC2)no1", "inhibition": "-14.5% (inactive) and -7.68% (inactive)"}
    ]}
  ]
}
